Rows were chosen to be rich in hits. Some 4.1% of all compounds tested hit in one or more screens of this group.
KCNQ1 act – potentiators or activators of human KCNQ1 potassium channel | CHO-K1 KCNQ1, thallium flux FluxOR fluorescence; active compounds read high | AID 2648 | P51787 | hit rate 0.35% among 310,000 | B-score at 10 µM;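 active = fluorescence ratio B-score, a plate-corrected score, at least three library SD, with initial intensity B-score within 5 SD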
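System: Stable KCNQ1 CHO-K1 line | Incubation: 90 min dye loading and 20 min compound exposure, both at room temperature | Measure: Ratio B score | Medium: Assay buffer for compound exposure, DMSO matched across wells | Compound dosing: Single-concentration screen | Probe or stimulus: K+/Tl+ depolarizing stimulus | Measured by: Kinetic FluxOR fluorescence, 10 s baseline plus 110 s post-stimulus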
KCNK9 block – inhibitors of human KCNK9 two-pore domain potassium channel | Q9NPC2 | HEK293 KCNK9, FluxOR thallium flux fluorescence; active compounds read low | B-score at 10 µM | hit rate 1.2% among 310,000;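 active = ratio B-score over 3 SD below the library mean, with starting fluorescence within 5 SD of its mean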;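 also: negative B-score means less thallium flux so channel inhibition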
KCNK3 inh – human KCNK3 channel inhibition, primary screen | CHO-KCNK3 thallium flux, FluxOR fluorescence; active compounds read low | O14649 | B-score at 10 µM | hit rate 0.84% among 340,000;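 active = B-score under library mean minus 4 SD, starting fluorescence ratio at most library mean plus 5 SD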;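 also: more negative B-score means stronger inhibition of thallium flux through KCNK3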
Target sequence (O14649 whole entry, looked up): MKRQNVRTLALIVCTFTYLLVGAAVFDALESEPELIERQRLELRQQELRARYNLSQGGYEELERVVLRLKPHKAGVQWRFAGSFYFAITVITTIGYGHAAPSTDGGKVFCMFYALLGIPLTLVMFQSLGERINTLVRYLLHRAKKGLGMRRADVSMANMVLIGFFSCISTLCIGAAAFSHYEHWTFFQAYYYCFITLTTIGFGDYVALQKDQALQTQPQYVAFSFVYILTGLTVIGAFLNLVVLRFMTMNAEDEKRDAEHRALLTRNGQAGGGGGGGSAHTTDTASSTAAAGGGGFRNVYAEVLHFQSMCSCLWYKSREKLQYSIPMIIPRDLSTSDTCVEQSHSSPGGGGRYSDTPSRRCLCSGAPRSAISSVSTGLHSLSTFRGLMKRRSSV
KCC2 mod – modulators of human KCC2 chloride dependent transport; Q9H2X9; KCC2 cells, thallium flux FluoZin-2 fluorescence; B-score of Tl+ flux slope (higher = more flux/activation; lower = inhibition) at 10 µM; hit rate 2.2% among 190,000; AID 1456;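 active = thallium flux slope and its plate-corrected score both differing from the plate sample mean at a set confidence after two filtering rounds, in either direction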;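 also: slope of fluorescence scaled to starting intensity during 10 to 20 s after thallium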
KCNQ1 block – blocks the human KCNQ1 potassium channel; hit rate 1.3% among 310,000; B-score at 10 µM; AID 2642; CHO-K1 KCNQ1, FluxOR thallium flux fluorescence; active compounds read high;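 active = compounds whose thallium flux B-score, printed positive for inhibition, exceeds three library SD while starting fluorescence stays within three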;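 also: channel opened by potassium depolarization with thallium stimulus after 20 min compound exposure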
hERG rescue – compounds protecting human hERG from proarrhythmic drug block; activation (rescue from dofetilide block), less the hit threshold, % at 10 µM; Q12809; CHO-hERG, FluxOR thallium flux, dofetilide IC70 present; AID 1511; hit rate 0.51% among 310,000;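 active = activation above the mean of controls blocked by dofetilide plus 5 SD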;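 also: thallium influx through hERG after potassium depolarization seen as dye fluorescence rise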
KCNQ1 block val – human KCNQ1 channel inhibition, validation assay. inhibition, % at 10 µM. shares compounds with KCNQ1 block. KCNQ1 cell line, FluxOR thallium flux fluorescence. hit rate 93% among 1,600;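 active = primary screen active, with duplicate mean exceeding buffer control mean plus 3 SD of buffer wells, cut at about 28% in these data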;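 also: 0% = buffer control ratio and 100% = XE991 inhibitor control ratio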
CHO KCNQ1 ctr – counter-screen for KCNQ1 inhibitors: effect in parental CHO cells; shares compounds with KCNQ1 block; parental CHO-K1, FluxOR thallium flux fluorescence ratio; active compounds read low; zero means no signal rise above baseline; fluorescence ratio (Tl flux) at 10 µM; hit rate 21% among 1,600; AID 588366;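 active = mean of duplicate thallium-flux fluorescence ratios in parental host cells more than 5 SD below the buffer control mean, cut at about 0.38 in these data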;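 also: ratio is peak minus minimum fluorescence divided by baseline fluorescence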
KCNQ1 APC inh – blocks human KCNQ1 current in automated patch clamp. shares compounds with KCNQ1 block. AID 624120. hit rate 20% among 490. KCNQ1-CHO cells. calls only at 10 µM;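 active = KCNQ1 current drop exceeding 3 SD of negative control wells, seen in both duplicate runs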;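 also: steady state current during a 2 s step from -80 to +40 mV; negative values mean current inhibition and positive values mean potentiation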
KCNQ2 inh – selectivity of KCNQ1 inhibitors: inhibition of rat KCNQ2 channel; shares compounds with KCNQ1 block; KCNQ2 cells, FluxOR thallium flux fluorescence; inhibition, % at 10 µM; hit rate 71% among 1,600;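 active = mean percent inhibition of the KCNQ2 thallium signal more than 5 SD above the buffer-only control wells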;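 also: KCNQ2 expressed in CHO cells; 0% = buffer control wells and 100% = XE-991 inhibitor control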
KCNQ1-KCNE1 inh – selectivity of KCNQ1 inhibitors: inhibition of human KCNQ1/KCNE1 channel; shares compounds with KCNQ1 block; KCNQ1/KCNE1 cells, FluxOR thallium flux fluorescence; inhibition, % at 10 µM; hit rate 77% among 1,600; AID 652147;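 active = mean percent inhibition of duplicate wells above the buffer-only control mean plus 3 SD of those controls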;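 also: 0% = buffer only wells and 100% = XE-991 inhibitor control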
* marks the source's active call; other numbers are inactive results; i = inactive; · = not tested or not shown; + = active, no number.

SMILES	KCNQ1 act	KCNK9 block	KCNK3 inh	KCC2 mod	KCNQ1 block	hERG rescue	KCNQ1 block val	CHO KCNQ1 ctr	KCNQ2 inh	KCNQ1-KCNE1 inh	others
Cc1ccc(O)c(N/C=C/C(=O)c2ccc(F)cc2)c1	i	i	i	·	i	-8	·	·	·	·
CC(NC(=S)Nc1ccc(OC(F)F)c(Cl)c1)C(C)(C)C (stereo not drawn)	i	i	i	-0.61	8*	-16	60*	0.49	i	36%*
Cc1ccc(NC(=O)COc2cccc(C)c2C)cc1S(=O)(=O)N1CCCCCC1	i	i	i	·	6*	-14	85*	0.43	119%*	134%*
O=C(Nc1ccccc1)Nc1cc(Cl)cc(Cl)c1	i	i	i	0.21	10*	-14	28*	0.52	78%*	i
Cc1ccc(C(c2cc(Br)ccc2O)N2CCSCC2)cc1 (stereo not drawn)	i	i	i	·	7*	-7	122*	0.42	107%*	136%*
Cc1nc(N2CCN(C)CC2)c2c3c(sc2n1)CCCC3	i	i	i	·	i	-3	·	·	·	·
O=C(NCCN1CCOCC1)c1ccc2c(c1)N(Cc1cccc(F)c1)C(=O)c1ccccc1S2	i	i	i	-1.3	i	-16	·	·	·	·
O=C(OCCc1cc2ccccc2c(=O)o1)c1ccc(C(F)(F)F)cc1	·	·	i	·	·	·	·	·	·	·
Cc1ccc(Cl)cc1N1CCN(C(=O)CSc2nnc3n2C(C)(C)Cc2ccccc2-3)CC1	i	i	-9*	-3	17*	-31	148*	0.28*	145%*	+
CCCCCCCCOC(=O)c1nc(Cl)c(Cl)c(N)c1Cl	i	i	i	0.45	7*	-9	101*	0.46	65%*	126%*	KCNQ1 APC inh=i
O=C(c1cc(-c2ccco2)on1)N1CCN(C(c2ccccc2)c2ccccc2)CC1	i	i	i	·	8*	-9	124*	0.43	96%*	142%*
O=C(Nc1ccc(Cl)cc1)NC1CCCCC1Cc1ccco1 (stereo not drawn)	i	i	i	-0.77	8*	-9	126*	0.44	77%*	102%*	KCNQ1 APC inh=+
Cc1nnsc1C(=O)Nc1ccc(S(=O)(=O)N2CCCC(C)C2)cc1 (stereo not drawn)	i	i	i	·	i	-8	·	·	·	·
CN(C)CCNC(=O)c1cc2c(s1)-c1ccc(Cl)cc1SC2	i	i	i	·	i	-12	·	·	·	·
Cc1cccc2[nH]c(CCNC(=O)C3CCC(=O)N(CCc4cccc(F)c4)C3)nc12 (stereo not drawn)	i	i	i	·	i	-8	·	·	·	·
S=C(NCCSCc1ccc(Cl)c(Cl)c1)Nc1ccccc1	i	i	i	·	11*	-7	76*	0.39	80%*	65%*
CC1CCCCC1N(C)C1CCN(C(=O)CNC(=O)/C=C/c2cccc(Cl)c2)CC1 (stereo not drawn)	i	i	i	·	i	-5	·	·	·	·
CC(=O)C(Cc1ccccc1)NC(=O)COc1ccc2c(c1)OCO2 (stereo not drawn)	·	·	i	·	·	·	·	·	·	·
CC(C)[C@H](NC(=O)c1ccccc1Cl)C(=O)OCC(=O)N1CCCCC1	·	·	i	·	·	·	·	·	·	·
c1ccc(CSc2nnc3c4ccccc4c4ccccc4c3n2)cc1	i	i	·	·	i	-6	·	·	·	·
Cc1ccnc(NC(=O)C2CC(=O)N(c3ccc4c(c3)OCCO4)C2)c1 (stereo not drawn)	i	i	i	·	i	-4	·	·	·	·
CC(O)CNc1nc(N)[nH]c(=O)c1N=Nc1ccccc1 (stereo not drawn)	·	·	i	·	·	·	·	·	·	·
Cc1ccsc1C(=O)N1CCc2ccccc2C1	i	i	i	·	i	-11	·	·	·	·
CCOC(=O)C1CCN(c2c(C(=O)c3ccccc3)cnc3ccc(Cl)cc23)CC1	i	i	i	0.0051	6*	-11	154*	0.41	134%*	92%*	KCNQ1 APC inh=i
CCOC(=O)/C=C/[C@H]1CCc2cccc(Cl)c2O1	·	·	i	·	·	·	·	·	·	·
SMILES	KCNQ1 act	KCNK9 block	KCNK3 inh	KCC2 mod	KCNQ1 block	hERG rescue	KCNQ1 block val	CHO KCNQ1 ctr	KCNQ2 inh	KCNQ1-KCNE1 inh	others
CN(C)CCCN(C(=O)c1ccc2c(c1)CCCC2)c1nc2cc3c(cc2s1)OCO3	i	i	i	·	7*	-16	48*	0.46	76%*	36%*
COc1ccc(S(=O)(=O)N2c3ccccc3OCC2c2ccccc2)cc1 (stereo not drawn)	i	i	i	-0.51	8*	-4	78*	0.38*	78%*	96%*
Cc1cc2nc(CCN(C(=S)NCC(C)C)C3CCCC3)[nH]c2cc1C	i	i	i	-5.6*	8*	-11	167*	0.43	101%*	i	KCNQ1 APC inh=i
O=C(NCCN1CCCCC1)c1cc(Cl)ccc1Cl	i	i	i	·	i	2	·	·	·	·
Cc1ccc(CSc2nc3ccccc3c(=O)n2CCCC(=O)NCc2ccco2)cc1	i	i	i	1.8	i	-5	·	·	·	·
CCOc1nc(Nc2ccc(OC)c(Cl)c2)nc(N2CCN(c3ccc(OC)cc3)CC2)n1	i	i	i	·	7*	-11	114*	0.48	79%*	144%*	KCNQ1 APC inh=i
CCc1ccc(-c2nc(CS(=O)CC(=O)NCCCN3CCC(C)CC3)c(C)o2)cc1 (stereo not drawn)	i	i	i	·	i	-9	·	·	·	·
Cn1c(=O)c2c(SCC(=O)N3CCCC3)nc(CC(C)(C)C)nc2n(C)c1=O	i	i	i	·	i	-4	·	·	·	·
c1ccc(CN2CCN(c3ncnc4c3[nH]c3ccccc34)CC2)cc1	i	i	i	-5.7*	7*	-28	132*	0.45	120%*	82%*
O=C1/C(=C/c2ccccc2)CCc2ccc(Cl)nc21	·	·	i	·	·	·	·	·	·	·
